# Measured values: ChEMBL document CHEMBL3352430, “4-Aminopyridyl-based CYP51 inhibitors as anti-Trypanosoma cruzi drug leads with improved pharmacokinetic profile and in vivo potency” (J Med Chem, 2014)
# System: not listed separately
# Assay: Drug uptake in mouse fat at 50 mg/kg, po in 20% HP-beta-CD measured at 8 hrs post dose
# Assay type: ADME, organism-based, Adipose tissue
# Parameters: dose 50 mg/kg, route oral
# Settings: in vivo; call rule not given here
# Outline: (§1)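 Female Swiss Webster mice, 8 weeks old, given a single 50 mg/kg oral gavage dose in 20% HPβCD or 20% Kolliphor. Tissues taken from three mice at 2 and 8 h post dose. Homogenized by probe sonication in PBS (1:4 w/v), protein precipitated with acetonitrile, and compound measured by LC-MS/MS in μM.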
row,SMILES,Drug uptake
1,O=C(N[C@H](Cc1c[nH]c2ccccc12)C(=O)Nc1ccncc1)c1ccc(-c2cccc(F)c2)cc1F,Active
2,O=C(N[C@H](Cc1c[nH]c2ccccc12)C(=O)Nc1ccncc1)c1ccc(-c2ccc(OCc3ccc(F)cc3)c(F)c2)cc1F,Active

# System: Liver microsome
# Assay: Half life in rat liver microsomes
# Assay type: ADME
# Settings: not given
row,SMILES,t1/2
1,O=C(N[C@H](Cc1c[nH]c2ccccc12)C(=O)Nc1ccncc1)c1ccc(-c2cccc(F)c2)cc1F,20 min
2,O=C(N[C@H](Cc1c[nH]c2ccccc12)C(=O)Nc1ccncc1)c1ccc(-c2ccc(OCc3ccc(F)cc3)c(F)c2)cc1F,39 min

# System: Intestine
# Assay: Drug uptake in mouse intestine at 50 mg/kg, po in 20% HP-beta-CD measured at 8 hrs post dose
# Assay type: ADME, organism-based
# Parameters: dose 50 mg/kg, route oral
# Settings: in vivo
# Outline: as §1
row,SMILES,Drug uptake
1,O=C(N[C@H](Cc1c[nH]c2ccccc12)C(=O)Nc1ccncc1)c1ccc(-c2cccc(F)c2)cc1F,Active
2,O=C(N[C@H](Cc1c[nH]c2ccccc12)C(=O)Nc1ccncc1)c1ccc(-c2ccc(OCc3ccc(F)cc3)c(F)c2)cc1F,Active

# System: C2C12
# Assay: Cytotoxicity against mouse C2C12 cells up to 10 uM
# Assay type: cell-based
# Settings: not given
# Outline: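 Mouse C2C12 myoblasts infected with T. cruzi CA-I/72, then exposed at 24 h postinfection to compound at 10 μM down to 5 pM in 5-fold steps for 72 h at 37 °C. Cells fixed in paraformaldehyde, stained with DAPI and scored by automated imaging. Triplicate wells; uninfected and infected untreated wells as controls.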
row,SMILES,Activity
1,O=C(N[C@H](Cc1c[nH]c2ccccc12)C(=O)Nc1ccncc1)c1ccc(-c2cccc(F)c2)cc1F,Non-toxic
2,O=C(N[C@H](Cc1c[nH]c2ccccc12)C(=O)Nc1ccncc1)c1ccc(-c2ccc(OCc3ccc(F)cc3)c(F)c2)cc1F,Non-toxic

# System: Intestine
# Assay: Drug uptake in mouse intestine at 50 mg/kg, po in 20% Kolliphor measured at 8 hrs post dose
# Assay type: ADME, organism-based
# Parameters: dose 50 mg/kg, route oral
# Settings: in vivo
# Outline: as §1
row,SMILES,Drug uptake
1,O=C(N[C@H](Cc1c[nH]c2ccccc12)C(=O)Nc1ccncc1)c1ccc(-c2cccc(F)c2)cc1F,Active
2,O=C(N[C@H](Cc1c[nH]c2ccccc12)C(=O)Nc1ccncc1)c1ccc(-c2ccc(OCc3ccc(F)cc3)c(F)c2)cc1F,Active

# System: Liver
# Assay: Drug uptake in mouse liver at 50 mg/kg, po in 20% Kolliphor measured at 8 hrs post dose
# Assay type: ADME, organism-based
# Parameters: dose 50 mg/kg, route oral
# Settings: in vivo
# Outline: as §1
row,SMILES,Drug uptake
1,O=C(N[C@H](Cc1c[nH]c2ccccc12)C(=O)Nc1ccncc1)c1ccc(-c2cccc(F)c2)cc1F,Active
2,O=C(N[C@H](Cc1c[nH]c2ccccc12)C(=O)Nc1ccncc1)c1ccc(-c2ccc(OCc3ccc(F)cc3)c(F)c2)cc1F,Active

# System: Liver microsome
# Assay: Half life in human liver microsomes
# Assay type: ADME
# Settings: not given
row,SMILES,t1/2
1,O=C(N[C@H](Cc1c[nH]c2ccccc12)C(=O)Nc1ccncc1)c1ccc(-c2ccc(OCc3ccc(F)cc3)c(F)c2)cc1F,15 min

# System: Liver
# Assay: Drug uptake in mouse liver at 50 mg/kg, po in 20% HP-beta-CD measured at 8 hrs post dose
# Assay type: ADME, organism-based
# Parameters: dose 50 mg/kg, route oral
# Settings: in vivo
# Outline: as §1
row,SMILES,Drug uptake
1,O=C(N[C@H](Cc1c[nH]c2ccccc12)C(=O)Nc1ccncc1)c1ccc(-c2cccc(F)c2)cc1F,Active
2,O=C(N[C@H](Cc1c[nH]c2ccccc12)C(=O)Nc1ccncc1)c1ccc(-c2ccc(OCc3ccc(F)cc3)c(F)c2)cc1F,Active

# System: Trypanosoma cruzi
# Assay: Antitrypanosomal activity against Trypanosoma cruzi Y luc infected in mouse assessed as inhibition of parasitemia at 40 mg/kg, ip bid in 60% DMSO administered for 4 consecutive days starting on day 3 of infection measured on day 7 post infection relative to vehicle-treated control
# Settings: not given
row,SMILES,inhibition in vivo at 40 mg/kg
1,O=C(N[C@H](Cc1c[nH]c2ccccc12)C(=O)Nc1ccncc1)c1ccc(-c2cccc(F)c2)cc1F,51.6%
2,O=C(N[C@H](Cc1c[nH]c2ccccc12)C(=O)Nc1ccncc1)c1ccc(-c2ccc(OCc3ccc(F)cc3)c(F)c2)cc1F,96.9%

# System: Heart
# Assay: Drug uptake in mouse heart at 50 mg/kg, po in 20% Kolliphor measured at 8 hrs post dose
# Assay type: ADME, organism-based
# Parameters: dose 50 mg/kg, route oral
# Settings: in vivo
# Outline: as §1
row,SMILES,Drug uptake
1,O=C(N[C@H](Cc1c[nH]c2ccccc12)C(=O)Nc1ccncc1)c1ccc(-c2cccc(F)c2)cc1F,Active
2,O=C(N[C@H](Cc1c[nH]c2ccccc12)C(=O)Nc1ccncc1)c1ccc(-c2ccc(OCc3ccc(F)cc3)c(F)c2)cc1F,Active

# System: not listed separately
# Assay: Drug uptake in mouse fat at 50 mg/kg, po in 20% Kolliphor measured at 8 hrs post dose
# Assay type: ADME, organism-based, Adipose tissue
# Parameters: dose 50 mg/kg, route oral
# Settings: in vivo
# Outline: as §1
row,SMILES,Drug uptake
1,O=C(N[C@H](Cc1c[nH]c2ccccc12)C(=O)Nc1ccncc1)c1ccc(-c2cccc(F)c2)cc1F,Active
2,O=C(N[C@H](Cc1c[nH]c2ccccc12)C(=O)Nc1ccncc1)c1ccc(-c2ccc(OCc3ccc(F)cc3)c(F)c2)cc1F,Active

# System: Trypanosoma cruzi
# Assay: Antitrypanosomal activity against Trypanosoma cruzi Y luc infected in mouse assessed as inhibition of parasitemia at 50 mg/kg, po bid in 20% Kolliphor administered for 4 consecutive days starting on day 3 of infection measured on day 7 post infection relative to vehicle-treated control
# Assay type: functional
# Settings: not given
# Outline: (§2)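 Female Swiss Webster mice, 8 weeks old, infected ip with 10^5 T. cruzi Y luc trypomastigotes. Only mice with detectable luminescence on day 3 were treated. Compound given by oral gavage bid for four days, as a suspension in 20% HPβCD or a solution in 20% Kolliphor, five mice per group. Vehicle group and benznidazole 50 mg/kg served as controls. On day 7, mice were injected ip with 150 mg/kg d-luciferin and imaged after 5 min under isoflurane. Percent inhibition calculated against untreated mice; two-tailed paired t test.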
row,SMILES,inhibition in vivo at 50 mg/kg
1,O=C(N[C@H](Cc1c[nH]c2ccccc12)C(=O)Nc1ccncc1)c1ccc(-c2cccc(F)c2)cc1F,71.3%

# System: Lung
# Assay: Drug uptake in mouse lung at 50 mg/kg, po in 20% HP-beta-CD measured at 8 hrs post dose
# Assay type: ADME, organism-based
# Parameters: dose 50 mg/kg, route oral
# Settings: in vivo
# Outline: as §1
row,SMILES,Drug uptake
1,O=C(N[C@H](Cc1c[nH]c2ccccc12)C(=O)Nc1ccncc1)c1ccc(-c2cccc(F)c2)cc1F,Active
2,O=C(N[C@H](Cc1c[nH]c2ccccc12)C(=O)Nc1ccncc1)c1ccc(-c2ccc(OCc3ccc(F)cc3)c(F)c2)cc1F,Active

# System: Trypanosoma cruzi
# Assay: Antitrypanosomal activity against Trypanosoma cruzi Y luc infected in mouse assessed as inhibition of parasitemia at 25 mg/kg, po bid in 20% Kolliphor administered for 4 consecutive days starting on day 3 of infection measured on day 7 post infection relative to vehicle-treated control
# Assay type: functional
# Settings: not given
# Outline: as §2
row,SMILES,inhibition in vivo at 25 mg/kg
1,O=C(N[C@H](Cc1c[nH]c2ccccc12)C(=O)Nc1ccncc1)c1ccc(-c2cccc(F)c2)cc1F,47.4%
2,O=C(N[C@H](Cc1c[nH]c2ccccc12)C(=O)Nc1ccncc1)c1ccc(-c2ccc(OCc3ccc(F)cc3)c(F)c2)cc1F,75.6%

# System: Lung
# Assay: Drug uptake in mouse lung at 50 mg/kg, po in 20% Kolliphor measured at 8 hrs post dose
# Assay type: ADME, organism-based
# Parameters: dose 50 mg/kg, route oral
# Settings: in vivo
# Outline: as §1
row,SMILES,Drug uptake
1,O=C(N[C@H](Cc1c[nH]c2ccccc12)C(=O)Nc1ccncc1)c1ccc(-c2cccc(F)c2)cc1F,Active
2,O=C(N[C@H](Cc1c[nH]c2ccccc12)C(=O)Nc1ccncc1)c1ccc(-c2ccc(OCc3ccc(F)cc3)c(F)c2)cc1F,Active

# System: Liver
# Assay: Half life in mouse liver microsomes
# Assay type: ADME
# Settings: not given
row,SMILES,t1/2
1,O=C(N[C@H](Cc1c[nH]c2ccccc12)C(=O)Nc1ccncc1)c1ccc(-c2ccc(OCc3ccc(F)cc3)c(F)c2)cc1F,67 min

# System: not listed separately
# Assay: Drug uptake in mouse skeletal muscle at 50 mg/kg, po in 20% Kolliphor measured at 8 hrs post dose
# Assay type: ADME, organism-based, Muscle tissue
# Parameters: dose 50 mg/kg, route oral
# Settings: in vivo
# Outline: as §1
row,SMILES,Drug uptake
1,O=C(N[C@H](Cc1c[nH]c2ccccc12)C(=O)Nc1ccncc1)c1ccc(-c2cccc(F)c2)cc1F,Active
2,O=C(N[C@H](Cc1c[nH]c2ccccc12)C(=O)Nc1ccncc1)c1ccc(-c2ccc(OCc3ccc(F)cc3)c(F)c2)cc1F,Active

# System: Heart
# Assay: Drug uptake in mouse heart at 50 mg/kg, po in 20% HP-beta-CD measured at 8 hrs post dose
# Assay type: ADME, organism-based
# Parameters: dose 50 mg/kg, route oral
# Settings: in vivo
# Outline: as §1
row,SMILES,Drug uptake
1,O=C(N[C@H](Cc1c[nH]c2ccccc12)C(=O)Nc1ccncc1)c1ccc(-c2cccc(F)c2)cc1F,Active
2,O=C(N[C@H](Cc1c[nH]c2ccccc12)C(=O)Nc1ccncc1)c1ccc(-c2ccc(OCc3ccc(F)cc3)c(F)c2)cc1F,Active

# System: not listed separately
# Assay: Drug uptake in mouse skeletal muscle at 50 mg/kg, po in 20% HP-beta-CD measured at 8 hrs post dose
# Assay type: ADME, organism-based, Muscle tissue
# Parameters: dose 50 mg/kg, route oral
# Settings: in vivo
# Outline: as §1
row,SMILES,Drug uptake
1,O=C(N[C@H](Cc1c[nH]c2ccccc12)C(=O)Nc1ccncc1)c1ccc(-c2cccc(F)c2)cc1F,Active
2,O=C(N[C@H](Cc1c[nH]c2ccccc12)C(=O)Nc1ccncc1)c1ccc(-c2ccc(OCc3ccc(F)cc3)c(F)c2)cc1F,Active
